# Experimental data published in ChEMBL document CHEMBL2321859, “Cytotoxic betulin-derived hydroxypropargylamines trigger apoptosis” (Bioorg Med Chem, 2013).
# Key:
# A2780 = experiment: Cytotoxicity against human A2780 cells assessed as cell viability after 96 hrs by SRB assay; type: functional, cell-based
# DLD-1 = experiment: Cytotoxicity against human DLD1 cells assessed as cell viability after 96 hrs by SRB assay; type: functional, cell-based
# MCF7 = experiment: Cytotoxicity against human MCF7 cells assessed as cell viability after 96 hrs by SRB assay; type: functional, cell-based
# [1] = Cytotoxicity against human 518A2 cells assessed as cell viability after 96 hrs by SRB assay; type: functional, cell-based
# 8505C = experiment: Cytotoxicity against human 8505C cells assessed as cell viability after 96 hrs by SRB assay; type: functional, cell-based
# [2] = Cytotoxicity against human Lipo cells assessed as cell viability after 96 hrs by SRB assay; type: functional, cell-based
# NIH3T3 = experiment: Cytotoxicity against mouse NIH/3T3 cells assessed as cell viability after 96 hrs by SRB assay; type: cell-based; settings: NIH3T3, 96 h
# [3] = Cytotoxicity against human A253 cells assessed as cell viability after 96 hrs by SRB assay; type: functional, cell-based
# SW-1736 = experiment: Cytotoxicity against human SW1736 cells assessed as cell viability after 96 hrs by SRB assay; type: functional, cell-based
# A549 = experiment: Cytotoxicity against human A549 cells assessed as cell viability after 96 hrs by SRB assay; type: functional, cell-based
# [4] = Solubility of the compound in water/DMSO mixture; type: physicochemical
# Outline: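 Solubility was measured in water/DMSO (95:5, v/v) by HPLC with UV/vis detection.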
# [5] = water/DMSO mixture, read-out: solubility
Structure (SMILES),"IC50 (A2780; Homo sapiens, A2780, 96 h)","IC50 (DLD-1; Homo sapiens, DLD-1, 96 h)","IC50 (MCF7; Homo sapiens, MCF7, 96 h)","IC50 ([1]; Homo sapiens, 518A2, 96 h)","IC50 (8505C; Homo sapiens, 8505C, 96 h)","IC50 ([2]; Homo sapiens, Lipo, 96 h)",IC50 (NIH3T3),"IC50 ([3]; Homo sapiens, A253, 96 h)","IC50 (SW-1736; Homo sapiens, SW-1736, 96 h)","IC50 (A549; Homo sapiens, A549, 96 h)",also measured
C=C(C)[C@@H]1CC[C@]2([C@@H](O)C#CCN(Cc3ccccc3)Cc3ccccc3)CC[C@]3(C)[C@H](CC[C@@H]4[C@@]5(C)CC[C@H](OC(C)=O)C(C)(C)[C@@H]5CC[C@]43C)[C@@H]12,> 70 µM,> 70 µM,27.2 µM,> 30 µM,> 30 µM,> 70 µM,> 70 µM,> 70 µM,> 70 µM,> 70 µM,
C=C(C)[C@@H]1CC[C@]2([C@H](O)C#CCN(C3CCCCC3)C3CCCCC3)CC[C@]3(C)[C@H](CC[C@@H]4[C@@]5(C)CC[C@H](OC(C)=O)C(C)(C)[C@@H]5CC[C@]43C)[C@@H]12.Cl,> 30 µM,> 30 µM,> 30 µM,> 30 µM,> 30 µM,> 30 µM,> 30 µM,> 30 µM,> 30 µM,> 30 µM,"solubility [4, 5]: 100 µg/mL"
C=C(C)[C@@H]1CC[C@]2([C@H](O)C#CCN3CCNCC3)CC[C@]3(C)[C@H](CC[C@@H]4[C@@]5(C)CC[C@H](OC(C)=O)C(C)(C)[C@@H]5CC[C@]43C)[C@@H]12.Cl,2.7 µM,5.2 µM,2.5 µM,5 µM,6.9 µM,2.7 µM,4 µM,4.6 µM,7.7 µM,6.5 µM,"solubility [4, 5]: 178 µg/mL"
C=CCN(CC#C[C@@H](O)[C@]12CC[C@@H](C(=C)C)[C@@H]1[C@H]1CC[C@@H]3[C@@]4(C)CC[C@H](OC(C)=O)C(C)(C)[C@@H]4CC[C@@]3(C)[C@]1(C)CC2)CC=C [listing 1 of 2 here],18.2 µM,57.6 µM,31.1 µM,> 60 µM,> 60 µM,,,43.1 µM,48 µM,,IC50 ([2]; lipo): 17 µM; IC50 (A549; a549): > 30 µM
C=C(C)[C@@H]1CC[C@]2([C@H](O)C#CCN3CCCC3)CC[C@]3(C)[C@H](CC[C@@H]4[C@@]5(C)CCC(=O)C(C)(C)[C@@H]5CC[C@]43C)[C@@H]12,3.6 µM,2.6 µM,3.1 µM,5.6 µM,3.4 µM,5.6 µM,6.4 µM,3.4 µM,6 µM,3.5 µM,"solubility [4, 5]: 182 µg/mL"
C#C[C@H](O)[C@]12CC[C@@H](C(=C)C)[C@@H]1[C@H]1CC[C@@H]3[C@@]4(C)CC[C@H](OC(C)=O)C(C)(C)[C@@H]4CC[C@@]3(C)[C@]1(C)CC2,9.3 µM,> 30 µM,20.5 µM,32.5 µM,22.9 µM,28.9 µM,32.3 µM,16.5 µM,23 µM,42.2 µM,
C=C(C)[C@@H]1CC[C@]2([C@H](O)C#CCN(C(C)C)C(C)C)CC[C@]3(C)[C@H](CC[C@@H]4[C@@]5(C)CC[C@H](O)C(C)(C)[C@@H]5CC[C@]43C)[C@@H]12,5.4 µM,9.1 µM,8.2 µM,6.4 µM,5.8 µM,10.3 µM,6.2 µM,8.2 µM,4 µM,8.3 µM,
C=C(C)[C@@H]1CC[C@]2([C@H](O)C#CCN(C)C)CC[C@]3(C)[C@H](CC[C@@H]4[C@@]5(C)CC[C@H](OC(C)=O)C(C)(C)[C@@H]5CC[C@]43C)[C@@H]12.Cl,4.9 µM,12.9 µM,3.7 µM,7.2 µM,6.7 µM,8.6 µM,5.8 µM,6.4 µM,6.5 µM,11.1 µM,"solubility [4, 5]: 312 µg/mL"
C=C(C)[C@@H]1CC[C@]2([C@@H](O)C#CCN3CCCC3)CC[C@]3(C)[C@H](CC[C@@H]4[C@@]5(C)CC[C@H](OC(C)=O)C(C)(C)[C@@H]5CC[C@]43C)[C@@H]12,8.3 µM,18.8 µM,7.7 µM,12.1 µM,11.1 µM,11.6 µM,14.5 µM,10.4 µM,20 µM,12 µM,
C#C[C@H](O)[C@]12CC[C@@H](C(=C)C)[C@@H]1[C@H]1CC[C@@H]3[C@@]4(C)CCC(=O)C(C)(C)[C@@H]4CC[C@@]3(C)[C@]1(C)CC2,9.8 µM,19 µM,17.1 µM,22.4 µM,16.7 µM,21.7 µM,> 35 µM,13.4 µM,18.4 µM,21.2 µM,
C=C(C)[C@@H]1CC[C@]2(C(=O)O)CC[C@]3(C)[C@H](CC[C@@H]4[C@@]5(C)CC[C@H](O)C(C)(C)[C@@H]5CC[C@]43C)[C@@H]12 [BETULINIC ACID],11 µM,,,,,9.7 µM,10 µM,,,,solubility ([4]; buffer): 166 µg/mL
C=C(C)[C@@H]1CC[C@]2([C@H](O)C#CCN3CCSCC3)CC[C@]3(C)[C@H](CC[C@@H]4[C@@]5(C)CC[C@H](OC(C)=O)C(C)(C)[C@@H]5CC[C@]43C)[C@@H]12,4.3 µM,19 µM,3.8 µM,9.3 µM,2 µM,3.5 µM,8.8 µM,7.5 µM,3.7 µM,16.3 µM,
C=C(C)[C@@H]1CC[C@]2([C@H](O)C#CCN(CCC)CCC)CC[C@]3(C)[C@H](CC[C@@H]4[C@@]5(C)CC[C@H](OC(C)=O)C(C)(C)[C@@H]5CC[C@]43C)[C@@H]12,12 µM,20.7 µM,16.5 µM,21 µM,28 µM,24.2 µM,> 30 µM,15.2 µM,7.5 µM,25.9 µM,
C=CCN(CC#C[C@@H](O)[C@]12CC[C@@H](C(=C)C)[C@@H]1[C@H]1CC[C@@H]3[C@@]4(C)CC[C@H](OC(C)=O)C(C)(C)[C@@H]4CC[C@@]3(C)[C@]1(C)CC2)CC=C [listing 2 of 2 here],,,,,,21.8 µM,> 60 µM,,,> 60 µM,IC50 (A2780; a2780): 12.4 µM; IC50 (DLD-1; dld-1): 44.2 µM; IC50 (MCF7; mcf7): 15.7 µM; IC50 ([1]; 518a2): 52 µM; IC50 (8505C; 8505c): 47.9 µM; IC50 ([3]; a253): 32.8 µM; IC50 (SW-1736; sw-1736): 30.2 µM
C=C(C)[C@@H]1CC[C@]2([C@H](O)C#CCN3CCCCCC3)CC[C@]3(C)[C@H](CC[C@@H]4[C@@]5(C)CC[C@H](OC(C)=O)C(C)(C)[C@@H]5CC[C@]43C)[C@@H]12,14.4 µM,40.8 µM,13.5 µM,22.4 µM,32.3 µM,> 30 µM,17 µM,20.1 µM,32.3 µM,47 µM,
C#C[C@H](O)[C@]12CC[C@@H](C(=C)C)[C@@H]1[C@H]1CC[C@@H]3[C@@]4(C)CC[C@H](O)C(C)(C)[C@@H]4CC[C@@]3(C)[C@]1(C)CC2,9.7 µM,21.9 µM,11.9 µM,15.1 µM,16.1 µM,12.9 µM,10.5 µM,14.1 µM,13 µM,20.4 µM,
